DNMT1 block: DNMT1 (human) enzyme inhibition; inhibition (reported as % activation of signal), % at 10 µM; 0.83% of 360,000 active; P26358; DNMT1 molecular beacon, Hinp1I cleavage, fluorescence; in the data active means inhibition above about 50%
SUMO1 PPI mod: modulators of human SUMO1-mediated protein-protein interactions | SUMO1 binding to a labelled peptide, TR-FRET, 1 h | 0.33% of 360,000 active | AID 602429 | P63165 | inhibition, % at 20 µM; in the data active means inhibition above about 37%
Target sequence (P63165 whole entry, looked up): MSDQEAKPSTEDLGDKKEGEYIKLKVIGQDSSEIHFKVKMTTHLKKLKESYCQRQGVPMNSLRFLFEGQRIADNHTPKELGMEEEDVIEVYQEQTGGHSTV
LMPTP inh: blocks human LMPTP phosphatase; P24666; recombinant LMPTP-A, OMFP fluorogenic substrate, fluorescence intensity; inhibition, % at 20 µM; 0.22% of 360,000 active; AID 651560;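 active means compounds that cut the enzyme signal by at least half of the control window in the single-dose screen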
Target sequence (P24666 whole entry, looked up): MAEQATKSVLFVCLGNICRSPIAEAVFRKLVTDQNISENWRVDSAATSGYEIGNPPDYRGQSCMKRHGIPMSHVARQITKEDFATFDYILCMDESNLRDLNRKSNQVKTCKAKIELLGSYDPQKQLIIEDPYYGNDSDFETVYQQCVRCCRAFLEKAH
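Test system: LMPTP-A, protein tyrosine phosphatase of low molecular weight; Input: 0.625 nM enzyme; Incubation: 50 min dark incubation at room temperature; Signal: endpoint fluorescence intensity from OMFP dephosphorylation; Read-out basis: % inhibition versus control wells.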
Rpn11 block: blocks the human proteasome subunit Rpn11; O00487; human 26S proteasome, Ub4-pepOG fluorescence polarization; 20S core pre-blocked with epoxomicin; inhibition, % at 20 µM; 0.59% of 360,000 active;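 active means inhibition at 20 µM, scaled to each plate's controls, above about 33%, limit read from the data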
Target sequence (O00487 whole entry, looked up): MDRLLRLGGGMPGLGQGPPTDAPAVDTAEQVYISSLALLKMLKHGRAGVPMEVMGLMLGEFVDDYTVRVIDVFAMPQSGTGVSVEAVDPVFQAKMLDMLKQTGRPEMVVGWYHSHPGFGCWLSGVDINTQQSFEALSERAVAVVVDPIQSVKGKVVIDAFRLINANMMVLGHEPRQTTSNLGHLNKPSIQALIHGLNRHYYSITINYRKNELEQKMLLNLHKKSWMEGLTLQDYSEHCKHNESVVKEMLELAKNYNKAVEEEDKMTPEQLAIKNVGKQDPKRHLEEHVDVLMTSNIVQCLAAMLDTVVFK
Scp1 inh: Scp-1 (human) phosphatase inhibition; Q9GZU7; Recombinant Scp1, phosphopeptide, malachite green phosphate absorbance; inhibition, % at 20 µM; 0.88% of 340,000 active; AID 493091;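 active means inhibition above about 50% at 20 µM, limit read from the data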
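Material – SCP-1 phosphatase catalytic domain, residues 76-261 · Buffer or medium – Acidic Tris acetate buffer with magnesium and detergent · Also added – Phospho 17-mer peptide substrate · Compound – single 20 µM dose, 1% DMSO · Times – 45 min room-temperature reaction, 5 min colour, 30 min stabiliser · Technique – Phosphate-binding colour reagent, absorbance read at 630 nm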
STEP block: STEP (human) phosphatase inhibition; P54829; recombinant STEP, OMFP fluorogenic substrate, fluorescence; inhibition, % at 20 µM; 0.25% of 360,000 active; AID 588621;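 active means inhibition at 20 µM, scaled per plate between control wells, above about 37%, limit read from the data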
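material = STEP tyrosine phosphatase | reagent = fluorogenic phosphatase substrate OMFP at 25 µM final | doses = single compound dose of 20 µM, 1% DMSO final | schedule = 20 min reaction, room temperature, in the dark | measured by = fluorescence, 480/540 nm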
Numbers stand for hits; i = inactive; nt = not tested or not shown; + = active, no number. Only some compounds are listed: those with a hit (about 2.3% of all), similar ones and a draw of the others.

SMILES | DNMT1 block | SUMO1 PPI mod | LMPTP inh | Rpn11 block | Scp1 inh | STEP block
CCn1c(SCC(=O)Nc2ccc(C)cc2)nnc1-c1ccc(O)cc1 | i | 43.5 | i | i | i | i
O=c1c2ccccc2sn1-c1ccc(F)cc1 | i | i | i | i | 80.8 | i
CC(C)Nc1nc(NCCN2CCCC2)c2sc(-c3ccccc3)cc2n1 | i | i | 52 | i | nt | i
N#CC(C(=O)Nc1cccc(Cl)c1)=C1Nc2ccccc2N1 | i | 62 | i | i | i | i
CC(=O)C1=CCC(c2ccccc2Cl)N(S(=O)(=O)c2ccc(C)cc2)C1 (configuration not stated) | i | i | i | i | nt | i
Nc1c(C(=O)NCCN2CCOCC2)c2nc3ccccc3nc2n1CCc1ccccc1F | i | i | i | i | i | i
CC1CCCN(CCCNC(=O)C2CC(=O)N(c3ccc(F)c(Cl)c3)C2)C1 (configuration not stated) | i | 41.9 | i | i | i | i
O=C(Cn1c(=O)oc2cc(S(=O)(=O)N3CCCC3)ccc21)NC1CCCCC1 | i | i | i | i | i | i
CCc1nc2ccc(C(=O)N(C)Cc3ccccc3)cn2c1N(CC)CCN(C)C | i | i | i | i | nt | i
CCOC(=O)CN1C(=O)N[C@@H](c2cccs2)C(C(C)=O)=C1C | i | i | i | i | i | i
Cc1ccc(NS(=O)(=O)c2ccc(C)c(NC(=S)NCCN3CCOCC3)c2)c(C)c1 | i | i | i | i | i | i
NC1=NC2(CCN(Cc3ccccc3)CC2)n2c(nc3ccccc32)N1 | i | i | 49.2 | i | i | i
CCCCOc1ccc(C2C(C(=O)c3ccc(C)o3)=C(O)C(=O)N2Cc2ccco2)cc1 (configuration not stated) | i | i | 51.4 | i | nt | i
CN1CCc2c(sc3nc(NN)n(-c4ccc(Cl)cc4)c(=O)c23)C1 | i | i | i | 46.1 | i | i
CC(NC(=O)COC(=O)c1nc(Cl)ccc1Cl)c1ccccc1 (configuration not stated) | i | i | i | i | i | i
COC(=O)c1ccc(COC(=O)c2ccccn2)cc1 | i | i | i | i | i | i
CN(Cc1ccccc1)c1ccc(C(CC(N)=O)NC(=O)Cc2cccc3ccccc23)cc1[N+](=O)[O-] (configuration not stated) | i | i | i | i | i | i
COc1cc(/C=C(\C#N)c2ccccn2)ccc1OCC(=O)Nc1c(Cl)cccc1Cl | i | i | i | i | i | i
CCc1oc(C(=O)O)cc1COC | i | i | i | i | 66 | i
COCCN(C(=O)COC(=O)c1cc2c(s1)CCC2)c1c(N)n(Cc2ccccc2)c(=O)[nH]c1=O | 101 | 112 | 72 | nt | 88 | 96
O=C(OC(C(=O)NCc1ccco1)c1ccc(Cl)cc1)c1cccs1 (configuration not stated) | i | i | i | i | i | i
COc1ccc(N2CSC3=C(C#N)C(c4cccc(OC)c4OC)CC(=O)N3C2)cc1 (configuration not stated) | i | i | i | i | 52 | i
CC1CCCCN1CCNC(=O)C1CC(=O)N(c2ccc(F)c(Cl)c2)C1 (configuration not stated) | i | i | i | i | i | i
CCc1ccc(C2=NN(C(C)=O)C(c3ccco3)C2)cc1 (configuration not stated) | i | i | i | i | 69 | i
Cc1ccc(C(=O)C2=C(O)C(=O)N(Cc3ccco3)C2c2ccc(N(C)C)cc2)o1 (configuration not stated) | i | i | i | i | i | i
SMILES | DNMT1 block | SUMO1 PPI mod | LMPTP inh | Rpn11 block | Scp1 inh | STEP block
CC(C)CN(C(=O)COC(=O)c1ccc([N+](=O)[O-])s1)c1c(N)n(Cc2ccccc2)c(=O)[nH]c1=O | 56 | i | i | i | i | i
CN(C)c1ccc(/C=C/c2ccc3ccccc3[n+]2C)cc1 | i | i | i | i | 66 | i
N#CC(C#N)=C1C=C2C=C(N3CCCCCC3)CCC2CC1 (configuration not stated) | + | i | i | nt | i | i
CC1(C)Cc2nc3sc4c(=O)n(CC(N)=O)cnc4c3cc2CO1 | i | i | i | i | i | i
Cc1nc2ccccc2c2oc(C(=O)N3CCN(c4ccc([N+](=O)[O-])cc4)CC3)cc12 | i | 50.4 | i | i | i | i
CCOC(=O)c1ccc2c(c1)nc(-c1ccc(F)cc1)c1nccn12 | i | 48 | i | i | i | i
C[C@H](CO)N1C[C@H](C)[C@@H](CN(C)Cc2ccncc2)Oc2c(NS(=O)(=O)c3ccc(Cl)cc3)cccc2C1=O | i | i | i | i | i | i
CC(Cl)C(=O)NNC(=O)CNS(=O)(=O)c1ccccc1 (configuration not stated) | i | i | i | i | i | i
Cc1cccc(NC(=O)COC(=O)c2c(-c3ccccc3)noc2C)c1 | i | i | i | i | nt | i
CCN(C(=O)c1ccco1)c1nc(CC(=O)Nc2ccc(Cl)cc2)cs1 | i | i | i | i | i | i
O=C(c1ccc2nc(-c3ccco3)c(-c3ccco3)nc2c1)N1CCN(c2ncccn2)CC1 | i | i | i | i | 94.6 | i
O=C(O)c1ccc2c(=O)n3c(nc2c1)/C(=C/c1cccc(Cl)c1Cl)CCCC3 | i | i | i | i | i | i
C[C@H]1CN([C@@H](C)CO)C(=O)c2cc(Br)cnc2O[C@@H]1CN(C)C(=O)C1CCC1 | i | i | i | i | nt | i
Oc1ccc(Cl)cc1N=Nc1ccccc1 | i | i | i | i | i | i
COc1ccc(/C=C(\C#N)C(=O)NCC2CCCO2)cc1OC (configuration not stated) | i | i | i | i | i | i
COCCCNc1c2c3c(cccc3[nH]c1=O)C(=O)c1ccccc1-2 | + | i | i | i | i | i
CN1C(=O)/C(=C/c2ccc(-c3ccccc3[N+](=O)[O-])o2)SC1=Nc1ccc(Cl)c(C(=O)O)c1 | i | 39 | i | i | i | i
CC1CCCC(NS(=O)(=O)c2cc3c(cc2Cl)NC(=O)CO3)C1C (configuration not stated) | i | i | i | i | i | i
CCCCCOc1ccc(C2C(C(=O)c3ccc(C)o3)=C(O)C(=O)N2c2cc(C)on2)cc1 (configuration not stated) | i | i | 50.2 | i | i | i
COc1ccc(Nc2nc(N3CCCC3)c3ccccc3n2)cc1 | i | i | 51.4 | i | i | i
CCc1noc(C)c1C(=O)NNC(=O)COc1ccc(Br)cc1 | i | i | i | i | i | i
C=CCn1c(=O)/c(=C/c2ccsc2)s/c1=C(\C#N)C(=O)NCCN1CCOCC1 | i | i | i | i | i | i
O=Cc1cccn1-c1c(C(=O)O)cnn1-c1ccccc1 | i | 42 | i | i | i | i
NC(=S)NNc1cccc2cccnc12 | i | i | 50 | i | i | i
O=C(Nc1ccc2c(c1)OCO2)c1cc(-c2ccc(O)cc2)on1 | i | 39 | i | i | i | i
CC(=O)c1ccc(NC(=O)c2ccc3nc(-c4ccco4)c(-c4ccco4)nc3c2)cc1 | 123.2 | 95.9 | 86.1 | i | 83.3 | 89.1
